Reference: ChEMBL document CHEMBL3875172, “Evaluation of the anti-malarial activity and cytotoxicity of 2,4-diamino-pyrimidine-based kinase inhibitors” (Eur J Med Chem, 2016)
One block for each molecule: values may come before it.

Columns and labels:
[1] = system: Plasmodium falciparum; assay: Antimalarial activity against multidrug-resistant Plasmodium falciparum K1 infected human erythrocytes assessed as reduction in parasite viability after 24 hrs by [3H]-hypoxanthine incorporation assay; type: functional
How it was run: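 K1 parasites cultured in RPMI-1640 with 25 mM HEPES, 25 mM NaHCO3, 10% […] human serum and erythrocytes at 37 C, 3% CO2. Early ring-stage culture (1% parasitemia, 1.5% Hct) was exposed to compounds in duplicate for 24 h, then [3H]hypoxanthine was added for a further 18-20 h. Incorporation was scintillation-counted, and IC50 (50% growth reduction) was taken from fitted curves. The vehicle was 0.5% DMSO.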

[2] = Cytotoxicity against African green monkey Vero cells at 10 uM after 4 days by fluorescence assay; type: toxicity, cell-based; conditions: chlorocebus sabaeus, 96 h
How it was run: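 GFP-expressing Vero cells (stably transfected with pEGFP-N1), maintained in MEM with 10% heat-inactivated FBS, L-glutamine, pyruvate and geneticin. Seeded at 3.3 × 10^4 cells/ml onto compound at […] (so in the source), then incubated 4 days at 37 °C, 5% CO2. Read by bottom fluorescence (ex 530/em 590 nm) as percent cytotoxicity. Ellipticine positive control; 0.5% DMSO negative control.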

[3] = Cytotoxicity against human A549 cells after 72 hrs by MTT assay; type: toxicity, cell-based
How it was run: (§1)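 Dose-response MTT assay in cells grown in DMEM with 10% FBS, penicillin and streptomycin at 37 °C, 5% CO2. Cells were precultured 16–18 h, then exposed to compound for 72 h. MTT was added for 3 h, formazan dissolved in DMSO, and absorbance read at 570 nm. Gefitinib positive control; 0.5% DMSO negative control.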

[4] = Cytotoxicity against African green monkey Vero cells after 72 hrs by MTT assay; type: toxicity, cell-based, Chlorocebus sabaeus; how it was run: as §1
[5] = molecular target: Epidermal growth factor receptor (Homo sapiens, UniProt P00533); assay: Inhibition of human EGFR using poly (Glu:Tyr) as substrate measured for 1.5 hrs by oregon green 488 dye-based fluorescence assay
Epidermal growth factor receptor, sequence (P00533 whole entry): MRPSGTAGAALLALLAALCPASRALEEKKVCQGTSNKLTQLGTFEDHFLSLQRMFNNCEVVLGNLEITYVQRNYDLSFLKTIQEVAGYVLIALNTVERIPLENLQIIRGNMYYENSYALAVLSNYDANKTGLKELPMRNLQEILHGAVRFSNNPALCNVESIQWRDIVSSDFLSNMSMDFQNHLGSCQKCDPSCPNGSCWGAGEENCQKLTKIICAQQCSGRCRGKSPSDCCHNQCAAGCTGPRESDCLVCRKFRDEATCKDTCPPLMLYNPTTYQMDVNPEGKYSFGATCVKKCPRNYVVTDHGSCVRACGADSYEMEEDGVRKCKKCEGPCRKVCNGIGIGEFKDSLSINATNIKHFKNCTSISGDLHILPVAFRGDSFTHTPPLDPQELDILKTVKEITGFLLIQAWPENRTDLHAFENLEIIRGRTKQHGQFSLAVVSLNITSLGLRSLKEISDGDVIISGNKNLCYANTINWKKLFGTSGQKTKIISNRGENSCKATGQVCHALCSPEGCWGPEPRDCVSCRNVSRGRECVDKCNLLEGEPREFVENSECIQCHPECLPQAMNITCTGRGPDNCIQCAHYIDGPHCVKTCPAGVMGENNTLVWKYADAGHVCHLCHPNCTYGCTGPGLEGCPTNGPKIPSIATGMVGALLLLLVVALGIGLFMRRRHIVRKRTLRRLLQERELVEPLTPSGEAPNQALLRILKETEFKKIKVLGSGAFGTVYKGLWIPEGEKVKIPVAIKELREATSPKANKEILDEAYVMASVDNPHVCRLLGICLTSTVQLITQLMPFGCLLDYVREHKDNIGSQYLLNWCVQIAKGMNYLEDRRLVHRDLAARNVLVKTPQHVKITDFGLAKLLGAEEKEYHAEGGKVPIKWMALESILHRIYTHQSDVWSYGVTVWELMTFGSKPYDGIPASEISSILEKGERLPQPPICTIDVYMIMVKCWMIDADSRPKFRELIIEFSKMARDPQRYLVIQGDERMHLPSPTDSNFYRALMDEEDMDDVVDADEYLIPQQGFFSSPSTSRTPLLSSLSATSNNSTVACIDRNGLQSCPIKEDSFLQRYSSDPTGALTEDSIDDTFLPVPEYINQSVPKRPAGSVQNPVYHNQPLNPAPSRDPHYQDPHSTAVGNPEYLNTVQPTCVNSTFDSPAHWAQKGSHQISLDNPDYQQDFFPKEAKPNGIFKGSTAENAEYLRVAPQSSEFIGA

[6] = molecular target: T1, Tyrosine-protein kinase JAK3 (Homo sapiens, UniProt P52333); assay: Inhibition of human JAK3 using poly (Glu:Tyr) as substrate
T1 sequence (P52333 whole entry): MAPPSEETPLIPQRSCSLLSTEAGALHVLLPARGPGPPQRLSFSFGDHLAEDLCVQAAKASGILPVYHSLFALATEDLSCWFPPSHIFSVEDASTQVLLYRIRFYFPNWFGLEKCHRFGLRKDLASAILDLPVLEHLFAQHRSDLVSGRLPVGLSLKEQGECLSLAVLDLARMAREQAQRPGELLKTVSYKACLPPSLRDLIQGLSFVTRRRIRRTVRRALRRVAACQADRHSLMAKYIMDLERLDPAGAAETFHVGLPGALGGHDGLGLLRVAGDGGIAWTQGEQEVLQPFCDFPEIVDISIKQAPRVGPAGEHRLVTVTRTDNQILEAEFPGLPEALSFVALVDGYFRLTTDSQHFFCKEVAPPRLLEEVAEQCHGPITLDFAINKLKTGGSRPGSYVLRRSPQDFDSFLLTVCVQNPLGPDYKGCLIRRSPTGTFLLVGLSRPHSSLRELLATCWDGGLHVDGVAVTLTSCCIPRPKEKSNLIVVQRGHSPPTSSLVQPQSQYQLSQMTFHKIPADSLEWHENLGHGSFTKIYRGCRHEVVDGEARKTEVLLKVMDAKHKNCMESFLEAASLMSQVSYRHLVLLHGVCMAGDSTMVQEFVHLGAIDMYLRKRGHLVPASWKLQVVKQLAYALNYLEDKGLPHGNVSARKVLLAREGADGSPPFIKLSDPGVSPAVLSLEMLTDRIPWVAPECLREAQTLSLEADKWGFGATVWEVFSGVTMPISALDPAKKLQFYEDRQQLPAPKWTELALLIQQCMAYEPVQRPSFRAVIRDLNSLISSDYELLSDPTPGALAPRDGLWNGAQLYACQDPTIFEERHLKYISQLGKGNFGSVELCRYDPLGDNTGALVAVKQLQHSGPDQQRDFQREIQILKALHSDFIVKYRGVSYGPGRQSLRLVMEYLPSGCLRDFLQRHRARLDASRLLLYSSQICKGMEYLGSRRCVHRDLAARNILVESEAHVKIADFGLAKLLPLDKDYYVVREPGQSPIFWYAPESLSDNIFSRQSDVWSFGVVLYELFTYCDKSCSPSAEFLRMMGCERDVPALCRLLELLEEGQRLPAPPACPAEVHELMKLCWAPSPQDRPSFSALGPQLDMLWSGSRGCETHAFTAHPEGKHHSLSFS
How it was run: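 Antibody Beacon tyrosine kinase fluorescence assay, run as for EGFR. Reaction held 3 ng JAK3 enzyme, 0.1 mg/ml poly(Glu:Tyr) and 0.1 mg/ml ATP.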

[7] = molecular target: Tyrosine-protein kinase JAK2 (Homo sapiens, UniProt O60674); assay: Inhibition of human JAK2 using poly (Glu:Tyr) as substrate
Tyrosine-protein kinase JAK2, sequence (O60674 whole entry): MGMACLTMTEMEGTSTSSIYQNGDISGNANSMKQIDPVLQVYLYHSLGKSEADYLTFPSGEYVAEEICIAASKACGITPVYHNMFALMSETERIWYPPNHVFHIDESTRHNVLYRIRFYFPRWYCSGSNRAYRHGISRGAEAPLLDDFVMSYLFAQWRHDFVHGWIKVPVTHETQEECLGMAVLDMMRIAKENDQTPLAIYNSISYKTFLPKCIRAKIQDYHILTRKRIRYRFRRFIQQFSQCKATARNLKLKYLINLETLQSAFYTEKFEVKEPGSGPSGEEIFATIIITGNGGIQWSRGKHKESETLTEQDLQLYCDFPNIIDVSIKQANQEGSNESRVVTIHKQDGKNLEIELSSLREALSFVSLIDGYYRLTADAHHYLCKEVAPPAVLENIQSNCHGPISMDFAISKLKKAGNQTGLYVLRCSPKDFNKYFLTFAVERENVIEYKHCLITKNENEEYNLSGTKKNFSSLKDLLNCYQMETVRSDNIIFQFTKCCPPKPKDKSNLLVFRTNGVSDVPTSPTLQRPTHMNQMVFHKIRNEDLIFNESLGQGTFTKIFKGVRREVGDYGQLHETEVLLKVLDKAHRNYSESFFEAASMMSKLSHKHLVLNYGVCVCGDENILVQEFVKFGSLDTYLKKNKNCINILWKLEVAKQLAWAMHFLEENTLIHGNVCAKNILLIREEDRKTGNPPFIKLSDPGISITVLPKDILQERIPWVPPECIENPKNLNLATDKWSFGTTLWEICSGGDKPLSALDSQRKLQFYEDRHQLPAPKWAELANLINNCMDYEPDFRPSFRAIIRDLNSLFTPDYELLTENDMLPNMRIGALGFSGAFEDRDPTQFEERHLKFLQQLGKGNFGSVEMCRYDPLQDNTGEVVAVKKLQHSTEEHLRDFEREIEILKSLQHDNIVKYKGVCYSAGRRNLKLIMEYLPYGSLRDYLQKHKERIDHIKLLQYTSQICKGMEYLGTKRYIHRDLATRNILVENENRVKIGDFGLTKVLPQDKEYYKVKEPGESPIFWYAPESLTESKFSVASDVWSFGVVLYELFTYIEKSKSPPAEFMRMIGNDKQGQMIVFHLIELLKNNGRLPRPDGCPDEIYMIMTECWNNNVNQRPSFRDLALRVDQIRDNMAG
How it was run: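 Antibody Beacon tyrosine kinase fluorescence assay, run as for EGFR. Reaction held 10 ng JAK2 enzyme, 0.1 mg/ml poly(Glu:Tyr) and 0.1 mg/ml ATP.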

[8] = Cytotoxicity against human HepG2 cells at 10uM; type: toxicity, cell-based; conditions: hepg2, 10 µM
[9] = system: Plasmodium falciparum; assay: Antimalarial activity against Plasmodium falciparum 3D7 by high throughput screening assay; type: functional

Compound: C[C@H]1[C@@H](O)O[C@@H]2O[C@@]3(C)CC[C@H]4[C@H](C)CC[C@@H]1[C@@]24OO3 [ARTENIMOL]
IC50 [1]: 0.00254 µM

Compound: NC(=O)c1ccccc1Nc1ccnc(Nc2ccc(N3CCOCC3)cc2)n1
Activity [2]: 68% | IC50 [1]: 4.39 µM

Compound: Cc1cc(Nc2ncc(C#N)c(Nc3cccc(S(N)(=O)=O)c3)n2)ccc1N1CCN(C)CC1
Activity [2]: 94% | IC50 [1]: 5.56 µM

Compound: O[C@@H](c1cc(C(F)(F)F)nc2c(C(F)(F)F)cccc12)[C@H]1CCCCN1 [(S,R)-MEFLOQUINE]
IC50 [1]: 0.07 µM

Compound: Cc1cc(Nc2nccc(Nc3ccccc3C(N)=O)n2)ccc1N1CCN(C)CC1
Activity [2]: 92% | IC50 [1]: 1.06 µM

Compound: CN1CCN(c2ccc(Nc3nccc(Nc4cccc(S(N)(=O)=O)c4)n3)cc2)CC1
Activity [2]: 80% | IC50 [1]: 7.25 µM

Compound: Cc1cc(Nc2ncc(C#N)c(Nc3cccc(S(C)(=O)=O)c3)n2)ccc1N1CCN(C)CC1
Activity [2]: 92% | IC50 [1]: 4.72 µM

Compound: Cc1cccc(Nc2ccnc(Nc3cccc(C)c3)n2)c1
Activity [2]: 94%

Compound: NS(=O)(=O)c1cccc(Nc2ccnc(Nc3ccc(N4CCOCC4)cc3)n2)c1
EC50 at 72 h [3]: 9.4 µM | EC50 at 72 h [4]: 37 µM | Activity [2]: 35% | IC50 [5]: > 100 µM | IC50 [6]: 7.1 µM | IC50 [7]: 0.129 µM | IC50 [1]: 8.97 µM

IC50 [9]: 0.759 µM
Compound: CNC(=O)c1cnc(Nc2ccc(N3CCOCC3)cc2)nc1Nc1cccc(OC(C)C)c1
Activity [8]: 19%

Compound: Cc1cccc(Nc2ncc(C#N)c(Nc3cccc(C)c3)n2)c1
Activity [2]: 40%

IC50 [9]: 0.138 µM
Compound: CNC(=O)c1cnc(Nc2ccc(N3CCN(C)CC3)cc2)nc1Nc1cccc([N+](=O)[O-])c1
Activity [8]: 16%

IC50 [9]: 0.04 µM
Compound: CN1CCN(c2ccc(Nc3ncc(C#N)c(Nc4ccccc4C(N)=O)n3)cc2)CC1
Activity [8]: 43%

Compound: Cc1cc(Nc2ncc(C#N)c(Nc3cccc(S(=O)(=O)NC(C)(C)C)c3)n2)ccc1N1CCN(C)CC1
EC50 at 72 h [3]: > 100 µM | EC50 at 72 h [4]: 45.4 µM | Activity [2]: 31% | IC50 [5]: > 150 µM | IC50 [6]: > 100 µM | IC50 [7]: > 100 µM | IC50 [1]: 4.56 µM

Compound: Cc1cc(Nc2nc(Nc3cccc(S(N)(=O)=O)c3)ncc2C#N)ccc1N1CCN(C)CC1
Activity [2]: 33%

Compound: Cc1cc(Nc2nccc(Nc3cccc(S(N)(=O)=O)c3)n2)ccc1N1CCN(C)CC1
EC50 at 72 h [3]: 4.2 µM | EC50 at 72 h [4]: > 100 µM | Activity [2]: 66% | IC50 [5]: > 150 µM | IC50 [6]: 4.1 µM | IC50 [7]: 0.126 µM | IC50 [1]: 3.86 µM

Compound: Cc1cccc(Nc2ncc(C(N)=O)c(Nc3cccc(C)c3)n2)c1
Activity [2]: 96%

Compound: CN1CCN(c2ccc(Nc3nccc(Nc4ccccc4C(N)=O)n3)cc2)CC1
Activity [2]: 91% | IC50 [1]: 1.5 µM

Compound: CCN(CC)CCCC(C)Nc1ccnc2cc(Cl)ccc12 (stereo not drawn) [CHLOROQUINE]
Activity [2]: 45%

Compound: Cc1cccc(Nc2ccnc(Nc3ccc(N4CCN(C)CC4)cc3)n2)c1
EC50 at 72 h [3]: 7.1 µM | EC50 at 72 h [4]: 1 µM | Activity [2]: 94% | IC50 [5]: 11 µM | IC50 [6]: 2.1 µM | IC50 [7]: 0.14 µM | IC50 [1]: 0.431 µM

Compound: Cc1cccc(Nc2ccnc(Nc3ccc(N4CCOCC4)cc3)n2)c1
Activity [2]: 74%

Compound: Cc1cccc(Nc2ccnc(Nc3ccc(N4CCN(C)CC4)c(C)c3)n2)c1
EC50 at 72 h [3]: 3.5 µM | EC50 at 72 h [4]: 2 µM | Activity [2]: 94% | IC50 [5]: > 150 µM | IC50 [6]: 1.8 µM | IC50 [7]: 0.05 µM | IC50 [1]: 0.647 µM

Compound: c1cc(Nc2ccc(N3CCOCC3)cc2)nc(Nc2ccc(N3CCOCC3)cc2)n1
Activity [2]: 25%

Compound: COc1cnc(Nc2ccc(N3CCN(C)CC3)c(C)c2)nc1Nc1cccc(S(N)(=O)=O)c1
Activity [2]: 88% | IC50 [1]: 5.26 µM

Compound: Cc1cc(Nc2ncc(C#N)c(Nc3ccccc3C(N)=O)n2)ccc1N1CCN(C)CC1
Activity [8]: 99% | Activity [2]: 94% | IC50 [1]: 3.93 µM | IC50 [9]: 0.009 µM
